According to ChEMBL document CHEMBL4118256, “Second Generation of Mannich Base-Type Derivatives with in Vivo Activity against Trypanosoma cruzi” (J Med Chem, 2018):

What was measured:
Trypanosoma cruzi [1] = test: Trypanocidal activity against Trypanosoma cruzi MHOM/Pe/2011/Arequipa DTU 5 epimastigotes after 48 hrs by resazurin dye based assay; format: functional, organism-based; conditions: MHOM/Pe/2011/Arequipa DTU 5, 48 h
Procedure, shortened: (§1)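 Exponential-phase epimastigotes were seeded at 5×10^5 mL^-1 with compounds at 100–0.2 µM (DMSO 0.01% v/v) at 28 °C. After 48 h, resazurin was added for another 24 h. SDS was then added and absorbance read at 570 and 600 nm.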

Trypanosoma cruzi [2] = test: Trypanocidal activity against Trypanosoma cruzi IRHOD/CO/2008/SN3 DTU 1 epimastigotes after 48 hrs by resazurin dye based assay; format: functional, organism-based; conditions: IRHOD/CO/2008/SN3 DTU 1, 48 h; procedure, shortened: as §1
Trypanosoma cruzi [3] = test: Trypanocidal activity against Trypanosoma cruzi TINF/CH/1956/Tulahuen DTU 6 epimastigotes after 48 hrs by resazurin dye based assay; format: functional, organism-based; conditions: TINF/CH/1956/Tulahuen DTU 6, 48 h; procedure, shortened: as §1
Vero = test: Cytotoxicity against African green monkey Vero cells assessed as reduction in cell viability after 72 hrs by resazurin dye based assay; conditions: Chlorocebus sabaeus
Procedure, shortened: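 Vero monkey kidney cells grown at 37 °C, 5 % CO2, in RPMI with 10 % heat-inactivated FBS. Seeded at 1.25 × 10^4 mL-1 with compound at 1000 to 1 µM (DMSO 0.01 % v/v). After 48 h, resazurin added for a further 24 h, then SDS. Absorbance read at 570/600 nm. IC50 from triplicates in four separate determinations.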

[4] = Selectivity index, ratio of IC50 for African green monkey Vero cells to IC50 for Trypanosoma cruzi MHOM/Pe/2011/Arequipa DTU 5 epimastigotes; format: toxicity; conditions: read-out: Ratio IC50
Procedure, shortened: (§2)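 SI is Vero IC50 divided by the IC50 for the stated parasite form. For Vero cytotoxicity, cells were seeded at 1.25×10^4 mL^-1 with compounds at 1000–1 µM, incubated 48 h, then given resazurin for a further 24 h (72 h total), with absorbance read at 570/600 nm. Triplicate, four determinations.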

[5] = Selectivity index, ratio of IC50 for African green monkey Vero cells to IC50 for Trypanosoma cruzi IRHOD/CO/2008/SN3 DTU 1 epimastigotes; format: toxicity; conditions: read-out: Ratio IC50; procedure, shortened: as §2
[6] = Selectivity index, ratio of IC50 for African green monkey Vero cells to IC50 for Trypanosoma cruzi TINF/CH/1956/Tulahuen DTU 6 epimastigotes; format: toxicity; conditions: read-out: Ratio IC50; procedure, shortened: as §2

| Compound | IC50 (Trypanosoma cruzi [1]) [µM] | IC50 (Trypanosoma cruzi [2]) [µM] | IC50 (Trypanosoma cruzi [3]) [µM] | IC50 (Vero) [µM] | selectivity ratio [4] | selectivity ratio [5] | selectivity ratio [6] |
| --- | --- | --- | --- | --- | --- | --- | --- |
| O=C(CCN1CCN(c2ccc(Cl)cc2)CC1)c1ccc(F)c(Br)c1 | 26.6 | 35.1 | 30.6 | 206 | 7.7 | 5.9 | 6.7 |
| COc1ccccc1N1CCN(CCC(=O)c2ccc(F)cc2)CC1 | 58.3 | 40.5 | 45.6 | 24 | 0.4 | 0.6 | 0.5 |
| COc1ccc(C(=O)CCN2CCN(c3ccc([N+](=O)[O-])cc3)CC2)cc1OC | 94.5 | 174 | 105 | 105 | 1.1 | 0.6 | 1 |
| O=C(CCN1CCN(c2ccc(Cl)cc2)CC1)c1ccc(F)c(Cl)c1 | 45.5 | 29.5 | 29.1 | 114 | 2.5 | 3.9 | 3.9 |
| O=C(CCN1CCN(c2ccc(F)cc2)CC1)c1ccc(C(F)(F)F)cc1 | 36.9 | 66.4 | 60.3 | 28.5 | 0.8 | 0.4 | 0.5 |
| O=C(CCN1CCN(c2ccc(C(F)(F)F)cc2)CC1)c1ccccc1 | 12.8 | 16.2 | 24.9 | 15.7 | 1.2 | 1 | 0.6 |
| Cc1ccc(C(=O)CCN2CCN(c3ccc(Cl)cc3)CC2)cc1 | 31.7 | 26 | 29.5 | 184 | 5.8 | 7.1 | 6.2 |
| COc1ccc(N2CCN(CCC(=O)c3ccc(F)cc3)CC2)cc1 | 24.5 | 22.2 | 38.9 | 31.9 | 1.3 | 1.4 | 0.8 |
| O=C(CCN1CCN(c2ccc([N+](=O)[O-])cc2)CC1)c1ccc(F)cc1 | 65.8 | 54.5 | 78.1 | 110 | 1.7 | 2 | 1.4 |
| O=C(CCN1CCN(c2ccc(F)cc2)CC1)c1ccc(F)c(Br)c1 | 38.8 | 42.4 | 41.4 | 352 | 9.1 | 8.3 | 8.5 |
| O=C(CCN1CCN(c2ccc(C(F)(F)F)cc2)CC1)c1ccc(F)c(Cl)c1 | 21.6 | 45 | 29 | 74.5 | 3.4 | 1.7 | 2.6 |
| O=C(CCN1CCN(c2ccc(C(F)(F)F)cc2)CC1)c1ccc(OC(F)(F)F)cc1 | 51.2 | 38.4 | 86.3 | 64.9 | 1.3 | 1.7 | 0.8 |
| COc1ccc(C(=O)CCN2CCN(Cc3cccc(F)c3)CC2)cc1OC | 49 | 48 | 40.8 | 22.4 | 0.5 | 0.5 | 0.6 |
| O=C(CCN1CCN(c2ccc(C(F)(F)F)cc2)CC1)c1ccc(F)c(Br)c1 | 46.6 | 20.8 | 25.6 | 66.8 | 1.4 | 3.2 | 2.6 |
| O=C(CCN1CCN(c2ccc([N+](=O)[O-])cc2)CC1)c1ccc(Br)cc1 | 27.2 | 39.7 | 46.2 | 79.8 | 2.9 | 2 | 1.7 |
| O=C(CCN1CCN(c2ccc(Cl)cc2)CC1)c1ccc(OC(F)(F)F)cc1 | 42.2 | 34.1 | 61.8 | 95.6 | 2.3 | 2.8 | 1.5 |
| O=C(CCN1CCN(c2ccc(Cl)cc2)CC1)c1ccc(Br)cc1 | 42.5 | 26.4 | 20.9 | 52.1 | 1.2 | 2 | 2.5 |

| Compound | IC50 (Trypanosoma cruzi [1]) [µM] | IC50 (Trypanosoma cruzi [2]) [µM] | IC50 (Trypanosoma cruzi [3]) [µM] | IC50 (Vero) [µM] | selectivity ratio [4] | selectivity ratio [5] | selectivity ratio [6] |
| --- | --- | --- | --- | --- | --- | --- | --- |
| O=C(CCN1CCN(c2ccc(Cl)cc2)CC1)c1ccc(C(F)(F)F)cc1 | 52.7 | 38.2 | 39.1 | 54.2 | 1 | 1.4 | 1.4 |
| O=C(CCN1CCN(c2ccc(F)cc2)CC1)c1ccccc1 | 65.7 | 32.9 | 94.1 | 13.4 | 0.2 | 0.4 | 0.1 |
| O=C(CCN1CCN(c2ccc(C(F)(F)F)cc2)CC1)c1ccc(F)c(F)c1 | 33.4 | 28.8 | 54.1 | 14 | 0.4 | 0.5 | 0.3 |
| O=C(CCN1CCN(c2ccc(F)cc2)CC1)c1ccc(Cl)c(F)c1 | 39.5 | 75.3 | 46.2 | 105 | 2.7 | 1.4 | 2.3 |
| O=C(CCN1CCN(c2ccc(F)cc2)CC1)c1ccc(OC(F)(F)F)cc1 | 85.4 | 27.6 | 52.6 | 70.3 | 0.8 | 2.5 | 1.3 |
| O=C(CCN1CCN(c2ccc(Cl)cc2)CC1)c1ccc(F)c(F)c1 | 15.4 | 13.7 | 46.2 | 86.2 | 5.6 | 6.3 | 1.9 |
| Cc1ccc(C(=O)CCN2CCN(c3ccc(C(F)(F)F)cc3)CC2)cc1 | 14.2 | 17.6 | 22.5 | 140 | 9.8 | 7.9 | 6.2 |
| O=C(CCN1CCN(c2ccc([N+](=O)[O-])cc2)CC1)c1ccc(F)c(F)c1 | 85.2 | 160 | 53.1 | 122 | 1.4 | 0.8 | 2.3 |
| COc1ccc(C(=O)CCN2CCN(c3ccc(Cl)cc3)CC2)cc1OC | 90.3 | 43.9 | 36.6 | 185 | 2.1 | 4.2 | 5.1 |
| COc1ccc(C(=O)CCN2CCN(Cc3cccc(C)c3)CC2)cc1OC | 19.4 | 24.1 | 28.4 | 52 | 2.7 | 2.2 | 1.8 |
| COc1ccc(C(=O)CCN2CCN(c3ccc(C(F)(F)F)cc3)CC2)cc1 | 72.9 | 32.3 | 44 | 135 | 1.9 | 4.2 | 3.1 |
| COc1ccc(C(=O)CCN2CCN(Cc3ccccc3)CC2)cc1OC | 29.5 | 55.2 | 46.2 | 47.5 | 1.6 | 0.9 | 1 |
| COc1ccc(C(=O)CCN2CCN(c3ccc(F)cc3)CC2)cc1OC | 154 | 61.5 | 103 | 175 | 1.1 | 2.8 | 1.7 |
| O=C(CCN1CCN(c2ccc([N+](=O)[O-])cc2)CC1)c1ccc(Cl)c(F)c1 | 23.8 | 32.4 | 15.5 | 89.2 | 3.8 | 2.8 | 5.7 |
| O=C(CCN1CCN(c2ccc(C(F)(F)F)cc2)CC1)c1ccc(Cl)c(F)c1 | 27.6 | 49.1 | 66.7 | 74.3 | 2.7 | 1.5 | 1.1 |
| O=C(CCN1CCN(c2ccccc2F)CC1)c1ccc(F)cc1 | 37.9 | 52.6 | 53.5 | 49.5 | 1.3 | 0.9 | 0.9 |
| O=C(CCN1CCN(c2ccc(C(F)(F)F)cc2)CC1)c1ccc(Br)cc1 | 30 | 28.3 | 28.5 | 78.8 | 2.6 | 2.8 | 2.8 |
